TRPC6 activator – mouse TRPC6 channel activation | HEK293-TRPC6 membrane potential dye fluorescence; active compounds read high | B-score at 10 µM | 310,000 tested, 0.13% active;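 active means B-score of the integrated fluorescence ratio above library mean plus 3 SD, and starting fluorescence ratio within library mean plus 5 SD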;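 further: higher score means more depolarization so channel activation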
TRPC4 potent – TRPC4 (mouse) allosteric potentiation | Q9QUQ5 | HEK293 TRPC4beta/mu-opioid, DAMGO EC20, Fluo-4 Ca2+ flux; active compounds read high | B-score at 10 µM | 310,000 tested, 0.42% active | AID 2227;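 active means B-score of calcium response area above 5 SD of library B-scores, with initial fluorescence ratio within 5 SD of library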;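 further: B-score of integrated fluorescence ratio over time as area under calcium response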
TRPC6 inh – inhibitors of mouse TRPC6 channel; Q61143; HEK293-TRPC6, membrane potential dye, ACh-evoked depolarization; active compounds read low; B-score at 10 µM; 310,000 tested, 1.1% active; AID 2553;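 active means B-score under library mean minus 3 SD, initial fluorescence not abnormally high, positive integrated signal ratio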;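 further: B-score derived from integrated fluorescence ratio over the kinetic read; more negative B-score means stronger inhibition of depolarization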
TRPC4 inh – inhibitors of mouse TRPC4 channel. 300,000 tested, 0.39% active. B-score at 10 µM. HEK293 TRPC4beta/mu-opioid, DAMGO-evoked Fluo4 calcium flux; active compounds read low;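 active means B-score over 3 SD under the library average, no early fluorescence shift, positive overall ratio signal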
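material = TRPC4beta/mu-opioid receptor HEK293 cell line | probe or stimulus = sequential submaximal and maximal DAMGO stimulation | compound dosing = one concentration per compound | measured by = Fluo4 Ca2+ flux fluorescence | evaluation = integrated fluorescence ratio relative to baseline, converted to per-well B score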
TRPC4 act – TRPC4 (mouse) channel activation; HEK293 TRPC4beta/mu-opioid, Fluo4 calcium fluorescence; active compounds read high; Q9QUQ5; 310,000 tested, 0.49% active; B-score at 10 µM;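 active means B-score above 5 SD of library B-scores, and initial fluorescence ratio not above library mean plus 5 SD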;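 further: positive B-score marks a calcium rise read as TRPC4 activation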
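Technique: kinetic Fluo4 calcium fluorescence; Test system: TRPC4beta and mu-opioid receptor HEK293 stable cells; Measure: B-scored integrated calcium fluorescence ratio; Benchmarks: low control buffer alone, high control maximal DAMGO; Schedule: 45 min room-temperature Fluo4 loading, 110 s read.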
Platelet DG rel – platelet dense granule release activity; AID 1663; inhibition, %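 (compounds screened at 7.5 µM in platelet-rich plasma)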; 300,000 tested, 0.22% active; human platelet-rich plasma, SFLLRN dense granule ATP release, luminescence;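 active means mean replicate score, as percent of positive control, at or above 50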
TRPC4 sel inh 2 – mouse TRPC4 off-target activity of TRPC6 inhibitors, second screen; shares compounds with TRPC6 inh; HEK293 TRPC4/MOR, membrane potential dye fluorescence; channel activated by saturating DAMGO dose; inhibition, % at 10 µM; 920 tested, 42% active;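 active means compounds whose fluorescence signal differed from control wells by over 3 SD, either direction, in both duplicate plates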
TRPC4 spec – selectivity of TRPC6 inhibitors: effect on mouse TRPC4 | shares compounds with TRPC6 inh | HEK293 TRPC4/mu-opioid, membrane potential fluorescence | activity change, negative = inhibition, % at 10 µM | 920 tested, 61% active;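 active means rise or fall in signal beyond 3 SD of buffer-only wells in both replicate plates, either sign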;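 further: integrated kinetic ratio of fluorescence range over baseline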
HEK293 MPD ctr 2-1 – second check of TRPC6 inhibitor effects in parental HEK293 cells. shares compounds with TRPC6 inh. parental HEK293 membrane potential dye fluorescence; maximal acetylcholine challenge after compound addition. signal change vs control, % at 10 µM. 920 tested, 31% active. AID 2779;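 active means membrane potential signal moving either way by over 3 SD of the maximum-effect control, in both duplicate plates, meaning non-specific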
HEK293 MPD ctr-1 – checks TRPC6 inhibitor effects in parental HEK293 cells | membrane potential signal change, % at 10 µM | 920 tested, 60% active | shares compounds with TRPC6 inh | parental HEK293 membrane potential dye fluorescence;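 active means membrane potential signal shifting up or down by more than 3 SD of buffer-only wells, on both duplicate plates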
HEK293 MPD ctr-2 – parental HEK293 nonspecific activity of TRPC6 modulators | membrane potential signal change, % at 10 µM | AID 488924 | shares compounds with TRPC6 inh | membrane potential dye fluorescence | 2,400 tested, 51% active;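 active means membrane potential signal moves up or down beyond 5 SD from buffer-only wells, on both duplicate plates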
HEK293 MPD ctr 2-2 – second check of TRPC6 modulator effects in parental HEK293 cells; membrane potential dye fluorescence; after compound, maximal acetylcholine stimulation; inhibition, % at 10 µM; AID 488926; 2,400 tested, 14% active; shares compounds with TRPC6 inh;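 active means membrane potential signal drops by more than 5 SD from the mean control signal, in both duplicate plates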;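 further: plate controls were acetylcholine ECmax control wells for no effect and buffer only wells for full effect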
TRPC4/MOR mod – selectivity of TRPC6 modulators against mouse TRPC4; shares compounds with TRPC6 inh; HEK293 TRPC4/mu-opioid, membrane potential fluorescence; percent change from control (negative = decrease, positive = increase), % at 10 µM; 2,400 tested, 69% active; AID 488927;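 active means membrane potential signal moved up or down beyond 5 SD of buffer control wells, in both duplicate plates, actives on both sides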;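 further: plate controls were assay buffer wells for no effect and DAMGO maximal-effect wells for full effect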
TRPC4 ctr inh 2 – mouse TRPC4 off-target activity of TRPC6 modulators, second screen; shares compounds with TRPC6 inh; HEK293 TRPC4/mu-opioid, membrane potential dye fluorescence; stimulated with maximal-effect DAMGO; inhibition, % at 10 µM; 2,400 tested, 55% active;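 active means drop in membrane potential signal beyond 5 SD of the control wells in both duplicate plates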;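 further: TRPC4 counter screen for TRPC6 hits run under conditions tuned for TRPC6 not TRPC4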
TRPC6 block conf – confirmation of mouse TRPC6 inhibitors | inhibition, % at 10 µM | AID 488960 | HEK293-TRPC6, membrane potential dye, ACh-evoked depolarization | shares compounds with TRPC6 inh | 3,300 tested, 43% active;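 active means fluorescence ratio falls more than 5 SD below the full-stimulation control mean, in both duplicate runs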;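 further: integrated fluorescence ratio of peak minus minimum over baseline after agonist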
TRPC6 act confirm – mouse TRPC6 activator confirmation; activation, % at 10 µM; 2,800 tested, 11% active; shares compounds with TRPC6 inh; HEK293-TRPC6 membrane potential dye fluorescence, FDSS;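 active means ratio signal rise beyond 5 SD above unstimulated control wells' mean, seen in both duplicate runs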;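 further: plate controls were buffer EC0 wells for no effect and acetylcholine ECmax response for full effect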
* = called active by the depositor. Rows were chosen to be rich in hits. Some 2.5% of all compounds tested hit in one or more screens of this group.

Results for CN1CCCC1CCNc1ccc2oc3ccccc3c(=O)c2c1 (stereo unspecified) ?
TRPC6 activator: inactive; TRPC4 potent: inactive; TRPC6 inh: -5.6*; TRPC4 inh: inactive; TRPC4 act: inactive; Platelet DG rel: 2; HEK293 MPD ctr-2: 178%*; HEK293 MPD ctr 2-2: inactive; TRPC4/MOR mod: 14%*; TRPC4 ctr inh 2: 44%*; TRPC6 block conf: 44%*

Results for CCn1c2c(c(=N)c3ccccc31)CCC2 ?
TRPC6 activator: inactive; TRPC4 potent: inactive; TRPC6 inh: -11*; TRPC4 inh: inactive; TRPC4 act: inactive; Platelet DG rel: -3; TRPC4 sel inh 2: 68%*; TRPC4 spec: -34%*; HEK293 MPD ctr 2-1: -12%*; HEK293 MPD ctr-1: -593%*; TRPC6 block conf: 72%*; TRPC6 act confirm: inactive

How did CCCCCNC(=O)c1ccc2c(=O)n(CCOC)c(=O)[nH]c2c1 do in these assays?
TRPC6 activator: inactive; TRPC4 potent: inactive; TRPC6 inh: inactive; TRPC4 inh: inactive; TRPC4 act: inactive; Platelet DG rel: 0

What do the screens show for `O=[N+]([O-])c1cccc(-c2nnc(-c3ccccc3)o2)c1`?
TRPC6 activator: inactive; TRPC4 potent: inactive; TRPC6 inh: inactive; TRPC4 inh: inactive; TRPC4 act: inactive; Platelet DG rel: -1

How did O=C(NCc1ccccc1)C1CCCN1S(=O)(=O)c1ccc(Cl)cc1 (stereo unspecified) do in these assays?
TRPC6 activator: inactive; TRPC4 potent: inactive; TRPC6 inh: inactive; TRPC4 inh: inactive; TRPC4 act: inactive; Platelet DG rel: -2

Results for O=c1c2ccccc2oc2cc(NCCCN3CCOCC3)ccc12 ?
TRPC6 activator: inactive; TRPC4 potent: inactive; TRPC6 inh: inactive; TRPC4 inh: inactive; TRPC4 act: inactive; Platelet DG rel: 3

Bioassay records (PubChem BioAssay)
